Experiment [1] has as its system Canis familiaris. In words: Percent increase in heart rate (HR) in anesthetized dogs was determined. It counts as functional, Canis lupus familiaris.
Experiment [2] deals with Canis familiaris. In words: Percent decrease in mean arterial blood pressure (MAP) was determined in anesthetized dogs. It counts as functional, Canis lupus familiaris. The procedure, abridged: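 Femoral arterial pressure in anesthetized dogs via heparin-filled catheter and pressure transducer; baseline MAP 99 ± 3 mmHg. Escalating iv doses via femoral vein every 5 min, peak responses taken. Value is percent change in mean arterial pressure at the inotropic ED50 dose.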

The subject of experiment [3] is Canis familiaris. In words: Myocardial contractility was determined after intravenous administration in phenobarbital-anesthetized dogs (n=4). It counts as functional. To be noted: Canis lupus familiaris, Myocardium. The method in brief:
(§1)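 Dogs under anesthesia; Walton-Brodie strain-gauge arch sutured to right ventricle, tension set at 50 g. Increasing iv doses via femoral vein at 5-min intervals, peak responses recorded; vehicle injections tested. Inotropic ED50 by linear regression, mean ± SEM. Preload/afterload independence confirmed with dextran bolus and aortic compression.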

Experiment [4] concerns Canis familiaris. In words: Myocardial contractility was determined after intravenous administration in phenobarbital-anesthetized dogs. It counts as functional. To be noted: Canis lupus familiaris, Myocardium. The procedure, abridged:
as §1

Experiment [5] relates to Canis familiaris. In words: Myocardial contractility was determined after intravenous administration in phenobarbital anesthetized dogs (n=4). The settings on record: Canis lupus familiaris, Myocardium. It counts as functional. The method in brief: as §1

What is called ED50 is the dose that gives a 50% effect, or the effect in half of the subjects.

In the experiment with Canis familiaris [1], `CC1(C)C(=O)Nc2ccc(C3=NNC(=O)CC3)cc21` [INDOLIDAN] came in with an Increase of 12%. Also, the Decrease in the experiment on Canis familiaris [2] is listed as 15%. This compound also displayed an ED50 in the experiment on Canis familiaris [3] of 6.8 µg/kg.

`CC1(C)C(=O)Nc2ccc(-c3ccc(O)nn3)cc21` gave an Increase with Canis familiaris [1] of 24%. The compound further displayed a Decrease in the experiment with Canis familiaris [2] of 18%. This compound also yielded an ED50 in the experiment with Canis familiaris [4] of 7.4 µg/kg.

Consider `Cc1cc(O)nnc1-c1ccc2c(c1)C(C)(C)C(=O)N2`, for which, in the experiment with Canis familiaris [1], the Increase amounted to 15%. In addition, in the experiment with Canis familiaris [2], the Decrease is reported as 20%. In addition, in the experiment on Canis familiaris [5], it took a dose of 32.6 µg/kg to reach the 50% effect level (ED50).

`CC1CC(=O)NN=C1c1ccc2c(c1)C(C)(C)C(=O)N2` (configuration not stated) yielded an Increase with Canis familiaris [1] of 20%. Moreover, the Decrease in the experiment with Canis familiaris [2] was 31%. Also, it took a dose of 3.6 µg/kg to reach the 50% effect level in the experiment with Canis familiaris [3] (ED50).

The values are drawn from ChEMBL document CHEMBL1123710, “Molecular structure of the dihydropyridazinone cardiotonic 1,3-dihydro-3,3-dimethyl-5-(1,4,5,6-tetrahydro-6-oxo-pyridazinyl)- 2H-indol-2-one, a potent inhibitor of cyclic AMP phosphodiesterase” (1987).
